Screens (PubChem)
beta cell repl – MIN6 beta-cell proliferation induction | MIN6 cells proliferation, ATPlite luminescence, 48 h; cells starved in 0.2% serum; 100% = growth in 10% serum | proliferation, % at 10 µM | 0.29% of 330,000 active;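 active = compounds whose signal lies at least 3.5 SD above the mean of all wells on their plate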;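 note: 0% = DMSO-treated cells in low-serum medium and 100% = 10% serum control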
NR1D1 modulator – Rev-erb alpha (human) modulation; Rev-erbα–FITC-DNA binding, fluorescence polarization, 90 min; activity, % at 10 µM; 0.79% of 370,000 active; AID 1259318;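 active = activity above about 14%, limit read from the data; passing the limit was not always enough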;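 note: 0% = DMSO wells with 35 nM protein and 100% = DMSO wells with 750 nM protein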
Target sequence (P20393 whole entry, looked up): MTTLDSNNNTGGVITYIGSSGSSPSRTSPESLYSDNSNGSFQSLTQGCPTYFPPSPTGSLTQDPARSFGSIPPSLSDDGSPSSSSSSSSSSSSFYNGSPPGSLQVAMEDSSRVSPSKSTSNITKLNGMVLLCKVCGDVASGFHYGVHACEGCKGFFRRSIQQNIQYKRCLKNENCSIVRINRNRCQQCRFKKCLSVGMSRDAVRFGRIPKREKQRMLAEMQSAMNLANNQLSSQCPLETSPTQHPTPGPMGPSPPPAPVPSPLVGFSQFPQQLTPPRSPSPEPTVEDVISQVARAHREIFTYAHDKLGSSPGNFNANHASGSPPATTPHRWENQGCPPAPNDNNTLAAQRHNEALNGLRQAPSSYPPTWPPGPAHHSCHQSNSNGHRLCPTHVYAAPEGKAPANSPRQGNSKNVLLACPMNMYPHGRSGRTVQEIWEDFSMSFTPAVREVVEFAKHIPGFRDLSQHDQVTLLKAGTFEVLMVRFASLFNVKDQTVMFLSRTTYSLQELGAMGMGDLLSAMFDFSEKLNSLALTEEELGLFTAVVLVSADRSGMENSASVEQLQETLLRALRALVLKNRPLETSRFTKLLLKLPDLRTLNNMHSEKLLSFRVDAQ
T cruzi repl – T. cruzi replication inhibition; T. cruzi beta-gal in NIH3T3, luminescence, 90 h; inhibition, % (concentration not given with the values); 1.4% of 300,000 active;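 active = mean inhibition across valid replicates above about 55%, limit read from the data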;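 note: signal also drops with host cell toxicity which is not excluded here; 0% = plate median of DMSO wells and 100% = zero luminescence signal; higher percent means less beta-gal luminescence so fewer parasites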
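System: Mouse NIH/3T3 fibroblasts infected with β-gal-expressing T. cruzi Tulahuen C4 | Quantity: NIH/3T3 cells, 5,000 per well | Reagent: 5000 reporter trypomastigotes per well | Dosing: Compound pinned at 50 nL/well, DMSO | Schedule: 3 h host attachment, then at least 90 h co-culture | Detection: GalScreen luminescence, 60 min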
hiPSC survival – hiPSC single-cell survival enhancement. survival enhancement, % at 20 µM. 0.044% of 360,000 active. ATPlite luminescence; 100% = ROCK inhibitor wells, 0% = DMSO. AID 602274; in the data active = survival enhancement above about 18%;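 note: cells exposed to compounds for 16 hours before the ATP read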
PG9 binder – PG9 antibody binding by small molecule | 0.43% of 360,000 active | inhibition, % at 6.7 µM | TR-FRET gp120-PG9 antibody binding; in the data active = inhibition above about 8.5%
H9c2 TAG inh – reduces triacylglycerol accumulation in H9c2 cells. Nile Red lipid (TAG) fluorescence; cells loaded with 200 µM oleic acid. inhibition, % at 12.5 µM. 0.66% of 230,000 active. AID 651582;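 active = pattern-corrected inhibition of lipid staining of at least 50% with the nuclear-stain viability signal not falling by more than 50%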;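 note: 0% = DMSO wells and 100% = triacsin C control wells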
Rev-erbA confirm – confirmation of modulators of human Rev-erb alpha DNA binding; shares compounds with NR1D1 modulator; Rev-erb alpha FITC-DNA binding, fluorescence polarization, 90 min; activation, % at 25 µM; 61% of 3,000 active; AID 1259319;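 active = activation at or above a set limit, or at least 3 SD above the negative control mean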;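 note: 0% = 35 nM protein with DMSO and 100% = 750 nM protein high control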
RORg DNA counter – counter-screen for Rev-erb alpha modulators: RORgamma DNA binding; 8% of 910 active; purified RORgamma protein-FITC-DNA binding, fluorescence polarization; shares compounds with NR1D1 modulator; IC50, µM;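 active = Compounds whose fitted half-maximal concentration for disrupting protein-DNA binding is below 10 micromolar; the record names Rev-erb in its text, so the target is in doubt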
Active calls of the source: *; i = inactive; / = not tested or not shown. Most compounds without a hit are left out; they make up all but 2.9% or so of the library.

SMILES	beta cell repl	NR1D1 modulator	T cruzi repl	hiPSC survival	PG9 binder	H9c2 TAG inh	Rev-erbA confirm	others
CCOC(=O)c1sc(Nc2nc(C)cc(OC)n2)nc1C	0.5	14.6*	23.3	0.7	2.2	5.6	6.5
Cc1ccc(-c2c(C#N)c(N)nc3c2CCCCC3)cc1	-1.0	31.2*	-29.6	-0.7	0.2	/	19.8*
O=C(Nc1cccc(-c2nc3ncccc3o2)c1)c1sc2cc(Cl)ccc2c1Cl	-3.2	31.3*	8.5	-3.7	-1.4	/	17.4*
C=CCn1c(O)c(N=NC(=S)Nc2ccc(OC)cc2)c2ccccc21	/	-1.3	43.2	-1.2	-3.5	/	/
CCN(CC)C(=O)CSc1nc2cc3c(cc2c(=O)n1Cc1ccc(OC)cc1)OCO3	-5.0	31.1*	19.7	-0.4	0.3	-25.0	38.4*	RORg DNA counter=i
C=CCSc1nc(N)c(C(=O)Nc2ccccc2OC)cc1C(=O)Nc1ccccc1	0.0	19.7*	20.3	4.9	2.6	0.4	14.9
Cc1cc(C)nc(Nc2nc(-c3ccccc3)cs2)n1	-4.7	-7.3	7.0	-0.4	-0.1	-2.2	/
COc1ccccc1NC(=O)CC(=O)Nc1ccccc1OC	-0.8	-2.1	-4.8	0.5	1.8	/	/
Cc1ccc(CNC(=O)c2nnn(CC(=O)Nc3cccc(C)c3C)c2N)cc1	-2.8	27.2*	-15.9	0.3	-0.7	/	22.1*
CC(C)Oc1ccc(Cl)cc1Nc1nc(NCCO)nc(N2CCCC2)n1	-8.5	-0.6	17.1	3.0	1.9	38.9	/
O=C(NC(c1ccc(F)cc1)c1ccc2ccccc2n1)C1CCN(Cc2ccc3ccccc3n2)CC1 (stereo unspecified)	/	-3.6	/	-1.2	-0.1	-8.4	/
Brc1ccc(Sc2cnc3ccccc3n2)cc1	-2.5	49.2*	10.0	-0.8	6.7	/	35.2*	RORg DNA counter=>40
COc1ccc(S(=O)(=O)NC(C)C(=O)Nc2ccc3c(c2)OCO3)cc1OC (stereo unspecified)	1.2	5.5	2.5	-0.5	1.0	/	/
Nc1c(C(=O)OCC2CCCO2)c2nc3ccccc3nc2n1-c1ccc2c(c1)OCCO2 (stereo unspecified)	0.6	-2.5	1.1	/	1.1	/	/
O=S(=O)(N[C@H](CO)c1ccccc1)c1ccc(Br)cc1F	/	0.1	/	-1.6	0.0	-14.3	/
CC(C)c1nc2sc3c(NCc4ccccc4)ncnc3c2c2c1COC(C)(C)C2	-2.6	23.8*	38.4	1.7	-0.5	/	9.6
CC(C)Sc1nc(SCC(=O)NCc2ccco2)c2c3c(sc2n1)COC(C)(C)C3	-2.6	-4.4	24.9	-0.2	1.0	18.7	/
O=C1c2ccccc2C(Nc2ccc(S(=O)(=O)N3CCCCC3)cc2)N1c1ccccn1 (stereo unspecified)	-1.2	24.7*	21.7	0.1	-0.8	6.6	21.3*
O=C(CSc1nc(C2CCCCC2)nc2ccccc12)NCc1ccc2c(c1)OCO2	0.3	19.6*	23.1	-0.6	0.2	15.9	15.9
O=c1c2ccccc2nc2sc(Nc3cccc(Cl)c3)nn12	-2.3	127.5*	/	-1.0	6.5	19.0	87.7*	RORg DNA counter=>40
OC[C@H]1CC[C@@H]2O[C@H](CCc3ccc(-c4ccc(F)cc4)cc3)[C@@H](n3cc(C4CC4)nn3)C[C@@H]2O1	/	-0.1	/	/	/	/	/
CC1(Cc2ccccc2Cl)C(=O)Nc2ccc(OC(F)(F)F)cc21 (stereo unspecified)	/	35.5*	/	0.1	-0.1	-3.8	45.0*	RORg DNA counter=>40
COC(=O)C[C@H]1CC[C@H](NC(=O)Cc2ccccc2)[C@@H](CO)O1	/	4.7	/	/	0.4	/	/
CN(C)c1ccccc1C(=O)N1CCC(n2nccc2NC(=O)C2CC2)CC1	-2.7	1.4	-27.7	-0.6	0.5	/	/
CCOC(=O)C1CCCN(C2CC(=O)N(c3ccc(C)c(C)c3)C2=O)C1 (stereo unspecified)	0.1	-1.5	-26.5	1.8	-0.8	4.4	/
SMILES	beta cell repl	NR1D1 modulator	T cruzi repl	hiPSC survival	PG9 binder	H9c2 TAG inh	Rev-erbA confirm	others
COc1cc(C(=O)Nc2nc(-c3cc(C)ccc3C)c(C)s2)ccc1OCC(=O)Nc1ccc(F)cc1	-3.1	71.2*	-14.8	0.9	-0.2	/	48.8*	RORg DNA counter=>40
COCCNC(=O)CNC(=S)N(CCCN1CCOCC1)Cc1cccs1	-2.9	-2.6	-23.4	0.0	1.0	-3.7	/
CCc1nc(N)c(C#N)c(-c2ccc(F)cc2)c1C	4.0	-4.0	4.2	-0.4	1.4	/	/
Clc1ccc(Sc2cnc3ccccc3n2)cc1	2.1	31.5*	-5.5	1.8	6.2	-15.6	29.5*
O=C(Nc1cccc(-c2nc3ncccc3o2)c1)c1sc2ccccc2c1Cl	-3.8	1.3	9.5	0.6	-0.2	/	/
O=C(OCC(=O)N1CCN(C(=O)c2ccco2)CC1)c1cn(-c2ccccc2)nc1-c1ccccc1	-2.1	-6.4	13.8	0.7	1.1	/	/
COc1ccc(N2CC(O)(c3ccc(OC(F)F)cc3)[N+]3=C2CCCC3)cc1 (stereo unspecified)	-5.0	-1.2	19.1	0.5	-1.6	11.1	/
CN(C)c1ccc(/C=c2\sc3n(c2=O)CCCN=3)cc1	-4.4	26.7*	5.7	-6.5	-17.9	-0.1	16.6
COc1cc(C(=O)NCc2cccnc2)ccc1OCC(=O)Nc1cccc(C(F)(F)F)c1	-5.7	18.3*	-17.9	0.1	0.0	-0.5	7.1
CC12CCC(O)CC1=CCC1C2CCC2(C)C1CCC21CCC(=O)O1 (stereo unspecified)	/	4.3	8.2	0.5	0.1	/	/
Cn1cc(C2=C(c3ccc(Cl)cc3Cl)C(=O)NC2=O)c2ccccc21	-0.4	36.2*	11.6	0.5	-2.1	-26.0	20.1*
COc1cc2nc(/C=C/c3cc(OC)c(OC)c(OC)c3)sc2cc1SC	-2.8	1.9	/	-1.5	1.5	/	/
COc1cccc(NC(=O)Cn2nnc(C(=O)NCCc3ccccc3)c2N)c1	-3.2	19.8*	1.9	-0.4	-2.5	/	5.3
Cc1ccc(Cc2c(-c3ccc(C)cc3)nc3ccc(Br)cn23)cc1	/	14.1	/	-0.3	3.0	-5.6	/
O=[N+]([O-])c1ccccc1C=Nn1c(-c2cc(-c3ccccc3)n[nH]2)n[nH]c1=S	/	4.8	/	/	/	/	/
Cc1cc(C)c(NC(=O)CSc2nc(COc3ccccc3)nc3ccccc23)c(C)c1	-3.2	54.8*	-7.4	-0.2	-0.4	/	47.2*	RORg DNA counter=>40
COCCn1c(=NC(=O)c2ccco2)sc2cc(C(=O)OC)ccc21	0.7	42.1*	-12.7	-1.0	-1.6	/	37.8*	RORg DNA counter=>40
COc1ccc(CC(NC(C)=O)C(=O)NC2CCN(C(=O)Nc3ccc(Cl)cc3)CC2)cc1OC (stereo unspecified)	-3.4	-4.2	-3.1	1.6	-1.4	15.3	/
Cc1sc2ncnc(SCC(=O)NC(C)(C)C)c2c1C	-2.8	0.9	-3.1	5.8	0.8	0.0	/
Cc1ccc(OCc2nc(-c3ccc(Cl)cc3)n[nH]2)cc1	-3.3	1.5	5.4	-1.8	-2.6	/	/
Cc1noc(C)c1C(=O)OCC(=O)Nc1ncc(C(F)(F)F)cc1Cl	1.9	3.1	/	-0.2	-1.0	9.1	/
O=C1CC(c2ccccc2)n2nc(NC(=O)c3cccnc3)nc2N1 (stereo unspecified)	/	0.3	-0.7	/	-0.1	/	/
